Results collected from several papers.
NTRK1: High affinity nerve growth factor receptor (NTRK1, Homo sapiens, UniProt P04629)
MAOA: Amine oxidase [flavin-containing] A (MAOA, Homo sapiens, UniProt P21397)
LDHA: L-lactate dehydrogenase A chain (LDHA, Homo sapiens, UniProt P00338)
TDP1: Tyrosyl-DNA phosphodiesterase 1 (TDP1, Homo sapiens, UniProt Q9NUW8)
PRMT3: Protein arginine N-methyltransferase 3 (PRMT3, Homo sapiens, UniProt O60678)
MAP3K7: Mitogen-activated protein kinase kinase kinase 7 (MAP3K7, Homo sapiens, UniProt O43318)
PTK2: Focal adhesion kinase 1 (PTK2, Homo sapiens, UniProt Q05397)
GSR: Glutathione reductase, mitochondrial (GSR, Homo sapiens, UniProt P00390)
PDE7A: High affinity 3',5'-cyclic-AMP phosphodiesterase 7A (PDE7A, Homo sapiens, UniProt Q13946)
PTPN1: Tyrosine-protein phosphatase non-receptor type 1 (PTPN1, Homo sapiens, UniProt P18031)

SMILES | target | assay | system | setting | IC50
CCS(=O)(=O)N1CC(CC#N)(n2cc(-c3ncnc4[nH]ccc34)cn2)C1 | Broad substrate specificity ATP-binding cassette transporter ABCG2 (ABCG2, Homo sapiens, UniProt Q9UNQ0) | transporter uptake, inhibitor, radiometric | Sf9 | 0.75 min, cell membranes | 50.3 µM
C=CC(=O)Nc1cc(Nc2nccc(Nc3cc(Cl)c(F)cc3C(C)(C)O)n2)c(OC)cc1N1CC[C@@H](N(C)C)C1 | NTRK1 | enzyme activity, inhibitor | – | with preincubation | > 10 µM
O=c1cc(-c2ccc(O)cc2)oc2c([C@@H]3O[C@H](CO)[C@@H](O)[C@H](O)[C@H]3O)c(O)c([C@@H]3O[C@H](CO)[C@@H](O)[C@H](O)[C@H]3O)c(O)c12 | MAOA | enzyme activity, inhibitor | – | – | 50.2 µM
COc1cc(C(=O)O)ccc1O[C@@H]1O[C@H](CO)[C@@H](O)[C@H](O)[C@H]1O | LDHA | enzyme activity, inhibitor | – | pH 7.4 | > 500 µM
COc1cc2c(OC)nc3c4cc5c(cc4cc(OCCCN4CCC(O)CC4)c3c2cc1OC)OCO5 | TDP1 | enzyme activity, inhibitor | – | – | 5.5 to 13 µM
Nc1ncnc2c1ncn2[C@@H]1O[C@H](CSCCNC(=O)NC2CCCCC2)[C@@H](O)[C@H]1O | PRMT3 | enzyme activity, inhibitor, fluorescence | – | – | > 100 µM
CCCCN1/C(=C/C=C(Br)/C=C/C2=[N+](CCCC)c3ccc(Br)cc3C2(C)C)C(C)(C)c2cc(Br)ccc21 | PRMT3 | enzyme activity, inhibitor, radiometric | – | – | 4.09 µM
COc1cc2c(OC)nc3c4cc5c(cc4cc(OCCCN4CCCC4)c3c2cc1OC)OCO5 | TDP1 | enzyme activity, inhibitor | – | – | 5.5 to 13 µM
COc1cc(/C=C/C(=O)N2CCC(Cc3ccccc3)CC2)ccc1OCc1ccccc1 | MAOA | enzyme activity, inhibitor, fluorescence | – | – | 80.7 µM
COc1cc2c(OC)nc3c4cc5c(cc4cc(OCCCN4CCC(N6CCCCC6)CC4)c3c2cc1OC)OCO5 | TDP1 | enzyme activity, inhibitor | – | – | 11 µM
C[C@@H]1C[C@H]2O[C@@H]2CC/C=C/C(=O)Cc2cc(O)cc(O)c2C(=O)O1 | MAP3K7 | enzyme activity, inhibitor, ATP luminescence | – | – | > 10 µM
C(/C=C/c1sc2c3ccccc3ccc2[n+]1CCCc1ccccc1)=C1/Sc2c(ccc3ccccc23)N1CCCc1ccccc1 | PRMT3 | enzyme activity, inhibitor, radiometric | – | – | 2.1 µM
Nc1ncnc2c1ncn2[C@@H]1O[C@H](COP(=O)(O)OP(=O)(O)O)[C@@H](O)[C@H]1O | Nucleotide-binding oligomerization domain-containing protein 1 (NOD1, Homo sapiens, UniProt Q9Y239) | ligand displacement, FP | – | – | 0.19 µM
O=c1oc(Cl)c(Cl)c2ccccc12 | Rhomboid protease AarA (Providencia stuartii, UniProt P46116) | enzyme activity, inhibitor, fluorescence | – | – | 10 µM
Nc1ncnc2c1ncn2[C@@H]1O[C@H](CSCCNC(=O)Nc2cccc3ccccc23)[C@@H](O)[C@H]1O | PRMT3 | enzyme activity, inhibitor, fluorescence | – | – | 81 µM
O=C(c1ccccc1)c1ccc2n1CCC2C(=O)O (centres unmarked) | Solute carrier family 22 member 6 (SLC22A6, Homo sapiens, UniProt Q4U2R8) | transporter uptake, inhibitor | – | – | 0.653 µM
CCn1ncc2c1-c1cnc(N)c(c1)O[C@H](C)c1cc(F)ccc1-c1nn(C)nc1C2 | PTK2 | enzyme activity, inhibitor, radiometric | – | – | 0.011 µM
C[C@@H]1C[C@H]2O[C@@H]2/C=C\C=C\C(=O)Cc2c(Cl)c(O)cc(O)c2C(=O)O1 | MAP3K7 | enzyme activity, inhibitor, ATP luminescence | – | – | > 10 µM
CNC(=O)c1cc2c(Oc3ccc(NC(=O)C4(C(=O)Nc5ccc(F)cc5)CC4)cc3)ccnc2cc1OC | Receptor-interacting serine/threonine-protein kinase 2 (RIPK2, Homo sapiens, UniProt O43353) | enzyme activity, inhibitor, radiometric | – | – | 0.017 µM

SMILES | target | assay | system | setting | IC50
Clc1ccc2c(c1)N(CCCN1CCN(CCCc3ccccc3)CC1)c1ccccc1S2 | GSR | enzyme activity, inhibitor, absorbance | – | – | > 100 µM
Nc1ncnc2c1ncn2[C@@H]1O[C@H](CSCCNC(=O)NCc2ccccc2)[C@@H](O)[C@H]1O | Protein arginine N-methyltransferase 5 (PRMT5, Homo sapiens, UniProt O14744) | enzyme activity, inhibitor, radiometric | – | – | < 2.4 µM
O=C(O)c1ccc(Nc2c(-c3ccc(S(=O)(=O)O)cc3)nc3ccccn23)cc1 | TDP1 | enzyme activity, inhibitor | – | – | > 100 µM
CN1CCN(CCCN2c3ccccc3Sc3ccc(Cl)cc32)CC1 | GSR | enzyme activity, inhibitor, absorbance | – | – | > 100 µM
C[C@@H](N)COc1ccc(-c2cnc3ccc(N[C@H](C)c4cccc(F)c4)nn23)cc1 | NTRK1 | enzyme activity, inhibitor | – | – | 0.0044 µM
O=C1NC(=O)/C(=C/c2ccc(OCCNc3nc4c(cnn4C4CCCC4)c(=O)[nH]3)c(F)c2)S1 | PDE7A | enzyme activity, inhibitor | – | – | 0.027 µM
CN1CCN(c2ccc(Nc3ncc4cc(C#N)c(=O)n(C5CCCC5)c4n3)cc2)CC1 | Tyrosine-protein kinase Lyn (LYN, Homo sapiens, UniProt P07948) | enzyme activity, inhibitor | – | – | 0.0358 µM
CC(C)C[C@H](NC(=O)[C@H]1O[C@@H]1C(=O)O)C(=O)NCCCCN=C(N)N | Cathepsin S (CTSS, Homo sapiens, UniProt P25774) | enzyme activity, inhibitor | – | – | 0.00174 µM
O=C(/C=C/c1ccc(O)c(O)c1)O[C@@H]1C[C@](O)(C(=O)O)C[C@@H](O)[C@H]1O | LDHA | enzyme activity, inhibitor | – | pH 7.4 | > 500 µM
CC(C)(C)OC(=O)N1CCN(C(=O)C(=O)CC(=O)c2cccc(N(Cc3ccccc3)Cc3ccccc3)c2)CC1 | PTPN1 | enzyme activity, inhibitor, absorbance | – | pH 7 | 9.2 µM
COc1ccc(C2=NN(C3CCCCCC3)C(=O)[C@@H]3CC=CC[C@H]23)cc1-c1ccc(C(N)=O)cc1 (relative stereo) | PDE7A | enzyme activity, inhibitor | – | – | > 10 µM
CC1=C[C@@]2(C[C@H](C)[C@H]3CC=C(C)[C@@H](O[C@@H]4O[C@H](CO)[C@@H](O)[C@H](O)[C@H]4O)[C@@H]3O2)OC1=O | PTPN1 | enzyme activity, inhibitor | – | – | 91.3 µM
Cc1cnc(-c2ccc(-c3ccc(NC(=O)Nc4c(F)cc(F)cc4F)cc3F)c3c2C(=O)NC3)[nH]1 | NTRK1 | enzyme activity, inhibitor | – | – | 0.0148 µM
C[C@H]1Oc2cc(cnc2N)-c2c(nn(C)c2C#N)CN(C)C(=O)c2ccc(F)cc21 | PTK2 | enzyme activity, inhibitor, radiometric | – | – | 0.004 µM
CSc1ccc(/C=C2/C(C)=C(CC(=O)O)c3cc(F)ccc32)cc1 | PDE7A | enzyme activity, inhibitor | – | – | > 100 µM
Nc1ncnc2c1ncn2[C@@H]1O[C@H](CSCCNC(=O)NCCc2ccccc2)[C@@H](O)[C@H]1O | PRMT3 | enzyme activity, inhibitor, fluorescence | – | – | > 100 µM
NS(=O)(=O)c1cccc(Cc2c(-c3ccc(F)c(F)c3)[nH]n(-c3nc(C(=O)O)cs3)c2=O)c1 | LDHA | enzyme activity, inhibitor | – | – | > 50 µM
N=C(NCCCSC[C@H]1O[C@@H](n2cnc3c(NCCCc4ccccc4)ncnc32)[C@H](O)[C@@H]1O)NCC1CCCCC1 | PRMT3 | enzyme activity, inhibitor, fluorescence | – | – | > 100 µM
O=c1cc(-c2ccc(O)cc2)oc2cc(O)c([C@@H]3O[C@H](CO)[C@@H](O)[C@H](O)[C@H]3O)c(O)c12 | MAOA | enzyme activity, inhibitor | – | – | 25.8 µM
